Active and inactive are the calls of the source. No cut-off for these calls is given here.
What was measured:
[1] = Lipophilicity index (Rm) (HPLC); assay type: physicochemical
[2] = Base strength is expressed as pKa, determined in water at 25 degrees Centigrade by spectrophotometric method.; assay type: physicochemical
[3] = tested on: HCT-8; test: Inhibition of human colon tumor (HCT-8) cell growth in culture; assay type: functional, cell-based
Method in brief: (§1)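 IC50 is the drug concentration, in nM, that inhibits growth of the cultured cell line by 50%.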

[4] = tested on: L1210; test: Inhibition murine leukemia L1210 cell growth in culture; assay type: functional, cell-based; conditions: Mus musculus; method in brief: as §1
[5] = tested on: Lewis lung carcinoma cell line; test: (§2) Percentage increase in life span of tumor bearing animals compared to non treated, tumor-bearing controls when treated at the optimal dose of 100 mg/kg/day intraperitoneally; assay type: functional; conditions: Mus musculus, ip, route intraperitoneal
[6] = tested on: P388; test: as §2; assay type: functional; conditions: Mus musculus, P388, ip; route intraperitoneal
[7] = Selectivity ratio of IC50 of HCT to IC50 of L1210 cell lines; assay type: functional
[8] = tested on: Lewis lung carcinoma cell line; test: (§3) Percentage increase in life span of tumor bearing animals compared to non treated, tumor-bearing controls when treated at the optimal dose of 65 mg/kg/day intraperitoneally; assay type: functional; conditions: Mus musculus, ip, route intraperitoneal
[9] = tested on: P388; test: as §3; assay type: functional; conditions: Mus musculus, P388, ip; route intraperitoneal
[10] = tested on: Lewis lung carcinoma cell line; test: (§4) Percentage increase in life span of tumor bearing animals compared to non treated, tumor-bearing controls when treated at the optimal dose of 150 mg/kg/day intraperitoneally; assay type: functional; conditions: Mus musculus, ip, route intraperitoneal
[11] = tested on: P388; test: as §4; assay type: functional; conditions: Mus musculus, P388, ip; route intraperitoneal
[12] = tested on: P388; test: Percentage increase in life span of tumor bearing animals compared to non treated, tumor-bearing controls when treated at the optimal dose of 30 mg/kg/day intraperitoneally; assay type: functional; conditions: Mus musculus, P388, ip; route intraperitoneal
[13] = tested on: P388; test: Percentage increase in life span of tumor (P388 cells) bearing animals compared to non treated, tumor-bearing controls when treated at the optimal dose of 45 mg/kg/day; IA denotes inactive; assay type: functional, organism-based; conditions: Mus musculus

Compound	Rm [1]	pKa [2]	IC50 [3] [nM]	IC50 [4] [nM]	ILS at 100 mg/kg/day [5] [%]	ILS at 100 mg/kg/day [6] [%]	Ratio [7]	ILS at 65 mg/kg/day [8] [%]	ILS at 65 mg/kg/day [9] [%]	ILS at 150 mg/kg/day [10] [%]	ILS at 150 mg/kg/day [11] [%]	ILS at 30 mg/kg/day [12] [%]	IA [13]
COc1cc(C(=O)NCCN(C)C)c2nc3ccccc3cc2c1.Cl.Cl	-0.13	3.34	720	30	105	99	24	–	–	–	–	–	–
CN(C)CCNC(=O)c1cccc2cc3c(Cl)cccc3nc12.Cl.Cl.Cl	0.01	–	790	160	–	–	4.9	63	102	–	–	–	–
CN(C)CCNC(=O)c1cccc2cc3cc(Cl)ccc3nc12.Cl.Cl	-0.03	–	610	250	94	106	2.4	–	–	–	–	–	–
COc1ccc2cc3cccc(C(=O)NCCN(C)C)c3nc2c1.Cl.Cl	-0.47	4.59	470	210	85	–	2.2	–	–	–	–	–	–
CN(C)CCNC(=O)c1cccc2cc3ccc(Cl)cc3nc12.Cl	-0.06	–	350	6.4	–	–	54	91	–	–	–	–	–
CN(C)CCNC(=O)c1cc(Cl)cc2cc3ccccc3nc12.Cl.Cl	0.03	–	440	31	219	62	14.2	–	–	–	–	–	–
COc1ccc2nc3c(C(=O)NCCN(C)C)cccc3cc2c1.Cl.Cl	-0.22	3.54	1700	640	–	–	2.7	–	–	46	91	–	–
CN(C)CCNC(=O)c1ccc(Cl)c2cc3ccccc3nc12.Cl.Cl	0.04	–	370	33	120	110	11.2	–	–	–	–	–	–
Cc1ccc(C(=O)NCCN(C)C)c2nc3ccccc3cc12.Cl.Cl	0.1	–	400	37	–	71	10.8	–	–	–	–	–	–
Cc1ccc2nc3c(C(=O)NCCN(C)C)cccc3cc2c1.Cl.Cl	-0.05	–	1240	200	–	68	6.2	–	–	85	–	–	–
COc1ccc(C(=O)NCCN(C)C)c2nc3ccccc3cc12.Cl.Cl	-0.13	3.81	115	8.8	–	–	13.1	–	–	–	–	205	–
CN(C)CCCNC(=O)c1cccc2cc3ccccc3nc12.Cl.Cl	-0.1	–	2900	370	–	–	7.8	–	–	84	118	–	–
CN(C)CCCCNC(=O)c1cccc2cc3ccccc3nc12.Cl	0.01	–	930	160	100	143	5.8	–	–	–	–	–	–
CCN(CC)CCNC(=O)c1cccc2cc3ccccc3nc12.Cl.Cl	0.17	–	–	630	–	–	–	–	–	62	61	–	–
COc1cccc2nc3c(C(=O)NCCN(C)C)cccc3cc12.Cl	-0.12	3.82	520	58	66	128	9	–	–	–	–	–	–
Cc1cc(C(=O)NCCN(C)C)c2nc3ccccc3cc2c1.Cl.Cl	-0.04	–	657	130	–	120	5.1	–	–	33	–	–	–
Cc1c2ccccc2nc2c(C(=O)NCCN(C)C)cccc12.Cl.Cl	-0.33	4.34	160	150	–	–	1.1	–	–	–	–	–	inactive
